Active and inactive are the calls of the source. No cut-off for these calls is given here.
Experiments:
[1] = Induction of microtubule depolymerisation in rat A-10 cell line measured after 18 hrs by indirect immunofluorescence method; settings: a10
Method in brief: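 Rat A-10 cells, chosen because they arrest in interphase without significant mitotic accumulation, were exposed to compounds for 18 h. Cellular microtubules were then visualized by indirect immunofluorescence. EC50 values come from at least three independent experiments.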

[2] = Antiproliferative activity against human SK-OV-3 MDR-1-6/6 cells expressing Pgp assessed as decrease in cell growth measured after 48 hrs by SRB method; assay type: functional; settings: SK-OV-3, 48 h
[3] = Relative resistance, ratio of IC50 for inhibition of beta3 Tubulin (unknown origin) expressed in human HeLa cell line assessed as inhibition of cell proliferation to IC50 antiproliferative activity against human HeLa cells
[4] = Relative resistance, ratio of IC50 for antiproliferative activity against human SK-OV-3 MDR-1-6/6 cells expressing Pgp to IC50 antiproliferative activity against human SK-OV-3 cells; assay type: functional
HeLa = experiment: Antiproliferative activity against human HeLa cells assessed as decrease in cell growth measured after 48 hrs by SRB method; assay type: functional, cell-based
U-251 = experiment: Cytotoxicity against human U251 cell line assessed as inhibition of cell growth after 48 hrs by SRB assay; assay type: functional, cell-based; settings: U-251, 48 h
MDA-MB-435 [5] = experiment: Antiproliferative activity against human MDA-MB-435 cell line assessed as inhibition of cell proliferation measured after 48 hrs by SRB assay; assay type: functional, cell-based; settings: MDA-MB-435, 48 h
Method in brief: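 MDA-MB-435 melanoma cells were assessed by sulforhodamine B assay. IC50 is the mean ± SD of at least three independent experiments, each run in triplicate.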

SK-OV-3 = experiment: Antiproliferative activity against human SK-OV-3 cells assessed as decrease in cell growth measured after 48 hrs by SRB method; assay type: functional, cell-based; settings: SK-OV-3, 48 h
[6] = Inhibition of bovine tubulin polymerization assessed as reduction in extent of assembly preincubated for 15 mins followed by addition of reaction mixture measured after 20 mins by turbidimetric assay; set-up: species or system Bos taurus
Method in brief: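 After chilling, GTP was added (0.4 mM final). Turbidity at 350 nm was read after a jump from 0 °C to 30 °C.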

A10 [7] = experiment: Potency index, ratio of CA-4 IC50 to test compound IC50 for induction of microtubule depolymerisation in rat A-10 cell line measured after 18 hrs by indirect immunofluorescence method
A10 [8] = experiment: Induction of microtubule depolymerisation in rat A-10 cell line at 40 uM measured after 18 hrs by indirect immunofluorescence method
MDA-MB-435 [9] = experiment: Antiproliferative activity against human MDA-MB-435 cell line assessed as inhibition of cell proliferation at 10 uM measured after 48 hrs by SRB assay; assay type: functional
Bos taurus [10] = species on record: Bos taurus; experiment: Inhibition of [3H]colchicine binding to bovine tubulin at 5 uM measured after 10 mins by scintillation counting
Method in brief: (§1)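 Purified bovine brain tubulin at 1.0 µM was mixed with 5.0 µM [3H]colchicine and inhibitor, plus components that stabilize colchicine binding, in 5% DMSO; tubulin was added last, on ice. Binding ran 10 min at 37 °C and was stopped with ice water. Mixtures were filtered through stacked DEAE-cellulose filters, and bound radiolabel was measured by scintillation counting.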

Bos taurus [11] = species on record: Bos taurus; experiment: Inhibition of [3H]colchicine binding to bovine tubulin at 1 uM measured after 10 mins by scintillation counting; method in brief: as §1

SMILES | EC50 [1] | IC50 [2] | Ratio IC50 [3] | Ratio IC50 [4] | IC50 (HeLa) | IC50 (U-251) | IC50 (MDA-MB-435 [5]) | IC50 (SK-OV-3) | IC50 [6] | Ratio IC50 (A10 [7]) | Activity (A10 [8]) | inhibition at 10 µM (MDA-MB-435 [9]) | inhibition (Bos taurus [10]) | inhibition (Bos taurus [11])
COc1cccc2c(N(C)c3nc(C)nc4c3CCC4)cccc12 | 3700 nM | 1300 nM | 0.7 | 1.1 | 1200 nM | 38.9 nM | 820 nM | 1200 nM | – | – | – | – | – | –
COc1ccc2c(N(C)c3nc(C)nc4c3CCC4)cccc2c1 | > 10000 nM | – | – | – | – | 88.3 nM | – | – | > 20000 nM | – | – | – | – | –
COc1ccc(Nc2nc(C)nc3c2CC(C)C3)cc1 (centres undefined) | – | – | – | – | – | – | – | – | – | 3 | inactive | 7% | – | –
COc1cccc2cc(N(C)c3nc(N)nc4c3CCC4)ccc12 | 26 nM | 19.6 nM | 0.8 | 1.3 | 12.6 nM | – | 8.7 nM | 14.9 nM | – | – | – | – | – | –
COc1ccc(N(C)c2nc(C)nc3c2CC(C)C3)cc1 (centres undefined) | 282 nM | – | – | – | – | – | 25.7 nM | – | – | – | – | – | – | –
COc1cccc2cc(N(C)c3ncnc4c3CCC4)ccc12 | 184 nM | 74 nM | 0.8 | 2 | 56.4 nM | 72.5 nM | 34 nM | 37 nM | 1200 nM | – | – | – | 93% | 77%
